According to PubChem BioAssay AID720543 (The Scripps Research Institute Molecular Screening Center, 2013):
The whole screen tested about 370,000 compounds, of which about 2,000 (0.54%) were called active.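 Rule for the calls: active = inhibition exceeding the mean over every tested compound plus 3 SD (cut at about 30% in these data); inactive = the rest.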 For the sample, actives were picked, then their nearest neighbours and some compounds at random.

The compounds below were run against (Lyso)-N-acylphosphatidylethanolamine lipase (Mus musculus) (UniProt Q8VD66) (assay: ABHD4 inhibitors, primary screen, biochemical, fluorescence polarization, mouse (AID 720543;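 note: 0% = plate median of compound wells and 100% = S159A mutant with DMSO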)). Details: purified mABHD4, FP-Rh probe fluorescence polarization; at 8.92 µM; active compounds read high.
(Lyso)-N-acylphosphatidylethanolamine lipase (Mus musculus), sequence (Q8VD66 whole entry, looked up): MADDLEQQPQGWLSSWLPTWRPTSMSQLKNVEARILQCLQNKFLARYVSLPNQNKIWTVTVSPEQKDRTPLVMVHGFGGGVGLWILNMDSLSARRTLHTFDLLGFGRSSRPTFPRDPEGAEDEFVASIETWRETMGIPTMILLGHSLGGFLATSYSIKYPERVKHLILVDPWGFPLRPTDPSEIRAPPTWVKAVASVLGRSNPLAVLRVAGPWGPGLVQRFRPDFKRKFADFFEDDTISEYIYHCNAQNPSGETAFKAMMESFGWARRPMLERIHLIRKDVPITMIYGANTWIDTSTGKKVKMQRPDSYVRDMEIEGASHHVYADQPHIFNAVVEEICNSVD
In short: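 system = mouse ABHD4 enzyme, wild type | medium = HEPES pH 7.0, NaCl, Pluronic buffer | also added = FP-Rh probe | incubation = Enzyme–compound pre-incubation 45 min, then probe 60 min, both 25 °C | technique = fluorescence polarization, excitation 525 nm, emission 598 nm, BODIPY TMR filters | controls = S159A mutant high control, sample median low control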
With `O=C1C(=O)N(Cc2ccc(-c3ccsc3)cc2)c2ccc(OC(F)(F)F)cc21` the inhibition was 1.83% (inactive). In the case of `O=C(Nc1ccccc1[N+](=O)[O-])C1C(c2ccccc2)=C1c1ccccc1`, the inhibition is reported as -0.35% (inactive). In the case of `COc1cccc(CSc2nnc(-c3cccnc3)n2Cc2ccccc2)c1`, the inhibition is reported as 0.82% (inactive). With `C/C(=N\NC(=O)CNC(=O)C(c1ccccc1)c1ccccc1)c1ccc(C)cc1` the inhibition was 0.45% (inactive). With `CC(C)(C)c1ccc(S(=O)(=O)NCC2CCN(C(=O)C(=O)c3cc4ccccc4o3)CC2)cc1` the inhibition was -26.4% (inactive). `CCOC(=O)C[C@H]1c2ccc(C(F)(F)F)cc2S(=O)(=O)N1c1ccccc1` was tested, and the inhibition was -6.24% (inactive). With `CCOc1ccc2nc(NCCNC(=O)C(C)(C)C)c(C)cc2c1` the inhibition was -2.62% (inactive). For `Oc1ccc(N=Cc2sc3ccccc3c2Cl)cc1`, the inhibition was 88.4% (active). In the case of `O=[N+]([O-])c1cc(Cl)cc(/C=N/NC(=S)Nc2cc(S(=O)(=O)N3CCOCC3)ccc2Cl)c1O`, the inhibition is reported as 32.2% (active). For `O=C(NNc1c2ccccc2nc2ccccc12)c1cc2ccccc2cc1O`, the inhibition was 31.3% (active). With `Cc1nc2cc(C(F)(F)F)ccc2n1CCNc1nc(-c2cc(Cl)c(N)c(Cl)c2)cs1` the inhibition was 5.15% (inactive). In the case of `CCN1C(=O)/C(=C\N2CCOCC2)SC1=S`, the inhibition is reported as 9.79% (inactive). In the case of `COc1cccc(CNC(=O)[C@H]2CCCN2C(=O)[C@H]2CCCN2C(=O)c2cc(F)cc(F)c2)c1`, the inhibition is reported as 1.83% (inactive). For `Cc1coc2c(O)cc3c(c12)OC1(N2CCCCC2)C(=O)NCCCC31` (stereo not given), the inhibition was 35.3% (active). For `COCc1cc(N2CCN(C(=O)OC(C)(C)C)C[C@@H]2C)ccc1N1CCN(Cc2ccccc2)[C@H](C)C1`, the inhibition was -12.1% (inactive). For `CN(C)S(=O)(=O)c1cccc(C(=O)N/N=C\c2ccco2)c1`, the inhibition was 5.39% (inactive). With `O=c1ccc2c(-c3ccccc3S(=O)(=O)O)c3ccc(O)c(O)c3oc-2c1O` the inhibition was 34% (active). For `CCC(CO)Oc1cc(NC(=O)c2cccc(F)c2)c2ncn(C(C)C)c2c1` (stereo not given), the inhibition was 44.4% (active). `CCOCCOCCC(C(=O)O)P(=O)(c1ccccc1)c1ccccc1` (stereo not given) was tested, and the inhibition was 4.54% (inactive). For `CC1CCN(c2ccc(C(=O)Nc3nnc(C4CC4)s3)cc2[N+](=O)[O-])CC1`, the inhibition was 2.94% (inactive). `CCc1c(C)nc2c(OC)cccc2c1Cl` was tested, and the inhibition was 0.48% (inactive). For `COC(=O)C1=C(C)N(Cc2ccc(C(F)(F)F)cc2)C(=NCc2ccccc2)NC1c1ccccc1C(F)(F)F` (stereo not given), the inhibition was 6.99% (inactive). In the case of `CCN(CC(=O)NCc1cccs1)C(=O)c1cccc(S(=O)(=O)Nc2ccccc2OC)c1`, the inhibition is reported as -5.42% (inactive). In the case of `CCOC(=O)c1cc(-c2sc(NC(=O)c3ccccc3)nc2C)n(-c2ccc(Br)cc2)n1`, the inhibition is reported as 1.18% (inactive). With `CCOc1cc(/C=C2/N=C(c3ccc(C(C)(C)C)cc3)OC2=O)cc(Cl)c1OS(C)(=O)=O` the inhibition was 37.3% (active). `C[C@@H](NC(=O)c1ccccc1OCC(=O)Nc1ccc(I)cc1)C(=O)N(C)Cc1ccccc1` was tested, and the inhibition was -28.4% (inactive). For `O=C(COC(=O)c1ccc(O)cc1O)c1ccc2c(c1)OCCO2`, the inhibition was 36.5% (active). With `CCOC(=O)c1csc(NC(=O)C2CCCN(S(=O)(=O)c3ccc(Cl)s3)C2)n1` (stereo not given) the inhibition was -51.6% (inactive). For `Cc1cc(=O)n2[nH]c(-c3sccc3-n3c(C)ccc3C)cc2n1`, the inhibition was 16.4% (inactive). `O=C1CCC([N+](=O)[O-])C(c2ccccc2Br)N1` (stereo not given) was tested, and the inhibition was -0.46% (inactive). `CN(C)CCCN(Cc1cc2cc3c(cc2[nH]c1=O)OCCO3)C(=O)NC1CCCCC1` was tested, and the inhibition was 1.3% (inactive). In the case of `COC(=O)[C@]12C[C@H](CC(=O)NCCc3ccccc3OC)C(=O)N(Cc3ccco3)C1=C[C@H](C(C)C)O[C@@H]2C1CC1`, the inhibition is reported as -4.62% (inactive). `COc1ccccc1-c1n[nH]nc1C1=CC(=O)CC(C)(C)C1` was tested, and the inhibition was -5.54% (inactive). In the case of `CC(C)c1ccc(CC(=O)N2CCC2(C)C(=O)NS(=O)(=O)c2ccc(C(C)(C)C)cc2)cc1` (stereo not given), the inhibition is reported as 59% (active). With `COc1ccc(Br)cc1CN(C)CC(=O)Nc1cc(Cl)cc(Cl)c1` the inhibition was 6.47% (inactive). With `O=C(c1cccc(C(F)(F)F)c1)N1CC[C@H]2[C@H](CCCN2Cc2cc(F)cc(F)c2)C1` the inhibition was -3.78% (inactive). For `Cc1noc(C)c1C(=O)N(CC(=O)NC1CCCC1)Cc1ccccc1F`, the inhibition was 8.87% (inactive). In the case of `O=C(NCc1ccco1)C1CCCN(S(=O)(=O)c2cccc3nonc23)C1` (stereo not given), the inhibition is reported as 5.79% (inactive). For `Cc1cc(C)c2nc3nc(C)cc(C)c3c(N)c2c1`, the inhibition was -1.05% (inactive). For `CC(C)(C)NC(=O)C(c1cccnc1)N(C(=O)c1cnco1)c1ccc(C(C)(C)C)cc1` (stereo not given), the inhibition was -5.63% (inactive). For `COc1ccc(C(CC(=O)c2ccccc2)S(=O)(=O)c2ccccc2)cc1` (stereo not given), the inhibition was -2.98% (inactive). For `O=C(O)c1cc([N+](=O)[O-])c(Nc2cccc3ccccc23)c([N+](=O)[O-])c1`, the inhibition was 35.4% (active). With `CCCC(=O)N1CCC1(C)C(=O)NS(=O)(=O)c1ccc(Cl)cc1` (stereo not given) the inhibition was -1.74% (inactive). For `Cc1cc(C)cc(NC(=O)N2CCC(N(C)CCC(C)C)CC2)c1`, the inhibition was -1.26% (inactive). `O=c1c2ccccc2ccc2ccc(P(=O)(O)O)cc12` was tested, and the inhibition was 12% (inactive). `COC(=O)c1cccc(Cn2ccc3ccc(-c4ccc5ccn(C(=O)C6CCCCC6)c5c4)cc32)c1` was tested, and the inhibition was 3.18% (inactive). With `CCOc1[nH]n(-c2ccc(Cl)cc2)c(=O)c1C=Nc1ccc(O)cc1` the inhibition was 37.3% (active). In the case of `O=C(N/N=C/c1cccc([N+](=O)[O-])c1)C1CC(=O)N(c2ccc(Br)cc2)C1` (stereo not given), the inhibition is reported as -2.95% (inactive). In the case of `CC1=C(C/C=C(\C)CCCC(C)CCCC(C)CCCC(C)C)C(=O)c2ccccc2C1=O` (stereo not given), the inhibition is reported as -0.54% (inactive). In the case of `CC1CN(C(=O)c2cccc(NS(=O)(=O)c3ccc(Br)cc3)c2)CC(C)O1` (stereo not given), the inhibition is reported as 3.29% (inactive). With `CCOC(=O)C1(Cc2ccccc2)CCN(Cc2cn(C(C)=O)c3ccccc23)CC1` the inhibition was -1.19% (inactive). For `COCCNC(=O)c1cc2c(Br)ccc(Br)c2nc1N`, the inhibition was -4.62% (inactive). For `CCOc1ccc(S(=O)(=O)NCCC(=O)NCC(C)(C)N2CCOCC2)cc1`, the inhibition was 4.91% (inactive). For `Cc1oc2cc([N+](=O)[O-])c(O)c([N+](=O)[O-])c2c1C(=O)c1ccc(Br)cc1`, the inhibition was 8.71% (inactive). `Oc1ccc(N2CCN(C(=S)NCc3ccccc3)CC2)cc1` was tested, and the inhibition was 14.8% (inactive).
